# Laboratory results taken from ChEMBL document CHEMBL3352730, “Synthesis and effects on cell viability of flavonols and 3-methyl ether derivatives on human leukemia cells” (Eur J Med Chem, 2014).
# Activity calls are given as the source filed them. No cut-off for these calls is given here.
# Assays:
# [1] = tested on: HL-60; test: Induction of apoptosis in human HL60 cells assessed as pro-caspase-6 cleavage by Western blotting method; type: functional, cell-based
# In short: (§1)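 Cells were exposed to a range of compound concentrations and harvested at 24 h. Lysates were immunoblotted for caspase proforms and cleaved forms, and for Bcl-2 family proteins.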
# [2] = tested on: U-937; test: Induction of cell cycle arrest in human U937 cells assessed as accumulation at subG1 phase at 1 uM after 24 hrs by propidium iodide staining based flow cytometry (reference value: 3.9 +/- 0.8%); type: functional
# [3] = tested on: HL-60; test: Induction of cell cycle arrest in human HL60 cells assessed as accumulation at G1 phase at 10 uM after 24 hrs by propidium iodide staining based flow cytometry (reference value: 53 +/- 1.1%); type: functional
# [4] = tested on: U-937; test: Cytotoxicity against human U937 cells at 30 uM incubated for 24 hrs followed of 0.5 ug/mL TRAIL exposure for 24 hrs by MTT assay; type: functional, cell-based
# In short: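 U937 cells, MTT viability read-out. One arm received TRAIL at 0.5 µg/mL together with compound at 30 µM for 48 h. The other arm had compound for 24 h, then TRAIL for 24 h. Three independent experiments, each in triplicate.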
# [5] = tested on: HL-60; test: Induction of apoptosis in human HL60 cells assessed as increase in caspase 3/7 activity DEVD-pNA substrate at 10 uM after 24 hrs; type: functional
# In short: (§2)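 Cells were given 10 µM for 24 h. Lysates were assayed for cleavage of DEVD-pNA (caspase-3/7), IETD-pNA (caspase-8) and LEHD-pNA (caspase-9). Results are expressed as fold over control, from three independent experiments in triplicate.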
# [6] = tested on: MOLT-3; test: Induction of apoptosis in human MOLT3 cells assessed as pro-caspase-3 cleavage by Western blotting method; type: functional, cell-based; in short: as §1
# [7] = Cytotoxicity against human HL60 cells after 72 hrs by MTT assay; type: functional, cell-based; settings: HL-60, 72 h
# In short: (§3)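 MTT colorimetric assay with 72 h continuous exposure. IC50 was fitted per experiment by non-linear regression. Values are means with SE from at least three independent experiments, each run in triplicate.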
# [8] = tested on: Raji; test: Cytotoxicity against human Raji cells after 72 hrs by MTT assay; type: functional, cell-based; in short: as §3
# [9] = tested on: HL-60; test: Induction of cell cycle arrest in human HL60 cells assessed as accumulation at G2/M phase at 3 uM after 12 hrs by propidium iodide staining based flow cytometry (reference value: 18.5 +/- 0.5%); type: functional
# [10] = tested on: U-937; test: Induction of cell cycle arrest in human U937 cells assessed as accumulation at S phase at 3 uM after 24 hrs by propidium iodide staining based flow cytometry (reference value: 18.6 +/- 0.3%); type: functional
# [11] = tested on: MOLT-3; test: Induction of apoptosis in human MOLT3 cells assessed as increase in caspase 9 activity using LEHD-pNA substrate at 10 uM after 24 hrs; type: functional, cell-based; in short: as §2
# [12] = tested on: U-937; test: Induction of cell cycle arrest in human U937 cells assessed as accumulation at S phase at 3 uM after 12 hrs by propidium iodide staining based flow cytometry (reference value: 20.5 +/- 0.8%); type: functional
# [13] = tested on: HL-60; test: Induction of cell cycle arrest in human HL60 cells assessed as accumulation at G1 phase at 1 uM after 48 hrs by propidium iodide staining based flow cytometry (reference value: 60.4 +/- 0.4%); type: functional
# [14] = tested on: U-937; test: Induction of apoptosis in human U937 cells assessed as pro-caspase-7 cleavage by Western blotting method; type: functional, cell-based
# In short: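 U937 cells exposed to increasing concentrations of the flavonol and harvested at 24 h. Lysates were immunoblotted with antibodies that detect both the pro-caspases and their cleaved forms.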
# [15] = tested on: MOLT-3; test: Effect on Bax expression in human MOLT3 cells by Western blotting method; type: functional, cell-based; in short: as §1
# [16] = tested on: HL-60; test: Induction of cell cycle arrest in human HL60 cells assessed as accumulation at G2/M phase at 10 uM after 24 hrs by propidium iodide staining based flow cytometry (reference value: 22.5 +/- 0.9%); type: functional
# [17] = tested on: MOLT-3; test: Induction of apoptosis in human MOLT3 cells assessed as pro-caspase-6 cleavage by Western blotting method; type: functional, cell-based; in short: as §1
# [18] = tested on: U-937; test: Induction of cell cycle arrest in human U937 cells assessed as accumulation at subG1 phase at 1 uM after 48 hrs by propidium iodide staining based flow cytometry (reference value: 6.7 +/- 0.3%); type: functional
# [19] = tested on: U-937; test: Induction of cell cycle arrest in human U937 cells assessed as accumulation at G2/M phase at 3 uM after 48 hrs by propidium iodide staining based flow cytometry (reference value: 19.1 +/- 1.1%); type: functional
# [20] = tested on: U-937; test: Induction of cell cycle arrest in human U937 cells assessed as accumulation at G2/M phase at 3 uM after 24 hrs by propidium iodide staining based flow cytometry (reference value: 22.8 +/- 1.6%); type: functional
# [21] = tested on: HL-60; test: Induction of cell cycle arrest in human HL60 cells assessed as accumulation at G1 phase at 1 uM after 24 hrs by propidium iodide staining based flow cytometry (reference value: 53 +/- 1.1%); type: functional
# [22] = tested on: U-937; test: Induction of apoptosis in human U937 cells assessed as pro-caspase-3 cleavage by Western blotting method; type: functional, cell-based; in short: as §1
# [23] = tested on: HL-60; test: Induction of apoptosis in human HL60 cells in presence of 10 uM MEK1/2 inhibitor U0126 after 24 hrs by propidium iodide staining based flow cytometry; type: functional
# [24] = tested on: U-937; test: Induction of apoptosis in human U937 cells assessed as increase in caspase 8 activity using IETD-pNA substrate at 10 uM after 24 hrs; type: functional, cell-based; in short: as §2
# [25] = tested on: U-937; test: Induction of apoptosis in human U937 cells assessed as pro-caspase-9 processing at 3 and 10 uM after 6 to 24 hrs by immunoblotting method; type: functional, cell-based
# In short: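 Kinetic and dose-response experiment: cells were treated with the indicated concentrations and harvested at the indicated times. Pro-caspase-8 and -9 cleavage was detected by immunoblotting with antibodies that bind both the proenzyme and the cleaved fragments.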
# [26] = tested on: HL-60; test: Increase in DR5 expression in human HL60 cells at 10 30 uM after 24 hrs by immunoblotting method; type: functional, cell-based
# In short: (§4)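 HL-60 and U937 cells were treated with increasing concentrations for 24 h. Lysates were immunoblotted for TRAIL, DR4 and DR5.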
# [27] = tested on: HL-60; test: Induction of apoptosis in human HL60 cells assessed as pro-caspase-4 processing by Western blotting method; type: functional, cell-based
# [28] = tested on: U-937; test: Induction of Bid processing in human U937 cells by Western blotting method
# [29] = tested on: U-937; test: Increase in DR4 expression in human U937 cells at 10 30 uM after 24 hrs by immunoblotting method; type: functional, cell-based; in short: as §4
# [30] = tested on: U-937; test: Induction of cell cycle arrest in human U937 cells assessed as accumulation at G2/M phase at 10 uM after 24 hrs by propidium iodide staining based flow cytometry (reference value: 22.8 +/- 1.6%); type: functional
# [31] = tested on: U-937; test: Induction of cell cycle arrest in human U937 cells assessed as accumulation at G2/M phase at 1 uM after 24 hrs by propidium iodide staining based flow cytometry (reference value: 22.8 +/- 1.6%); type: functional
# [32] = tested on: U-937; test: Induction of cell cycle arrest in human U937 cells assessed as accumulation at G1 phase at 3 uM after 12 hrs by propidium iodide staining based flow cytometry (reference value: 45.8 +/- 0.8%); type: functional
# [33] = tested on: HL-60; test: Induction of cell cycle arrest in human HL60 cells assessed as accumulation at subG1 phase at 1 uM after 12 hrs by propidium iodide staining based flow cytometry (reference value: 6.1 +/- 0.5%); type: functional
smiles,measurement,setting,value
O=c1c(O)c(-c2ccc(Br)cc2)oc2ccccc12,Activity,[1],Active
same,Activity,[2],3.7%
same,Activity,[3],37.3%
same,Activity,[4],Active
same,fold change (FC),[5],4.5
same,Activity,[6],Active
same,IC50,[7],3.3 µM
same,IC50,[8],5.8 µM
same,Activity,[9],18.2%
same,Activity,[10],24.7%
same,Activity,[11],Active
same,Activity,[12],22.4%
same,Activity,[13],57.6%
same,Activity,[14],Active
same,Activity,[15],inactive
same,Activity,[16],12.6%
same,Activity,[17],Active
same,Activity,[18],7%
same,Activity,[19],19%
same,Activity,[20],21.7%
same,Activity,[21],49.5%
same,Activity,[22],inactive
same,fold change (FC),[23],2
same,Activity,[24],Active
same,Activity,[25],Active
same,Activity,[26],Active
same,Activity,[27],Active
same,Activity,[28],Active
same,Activity,[29],Active
same,Activity,[30],18.7%
same,Activity,[31],25.2%
same,Activity,[32],46.6%
same,Activity,[33],5.6%
